This is an account of results in the array DNA melting data of Ke et al. (doi:10.1101/2024.01.08.574731).

The nature of data set [1]: folding enthalpy; higher = less favourable; fluorescence melt of hairpins on a sequencing array, two-state fit. The following applies: sodium 0.088 M. The procedure, abridged:
(§1)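 In 50 mM Na-HEPES pH 8.0 containing 25 mM NaCl, hairpins from the library on a sequenced MiSeq flow cell were imaged for Cy3 fluorescence at 2.5 °C steps up to 60 °C, with Cy3 and quencher oligos annealed. After normalisation to pre-quench Cy3 and to control constructs, two-state fits with bootstrapping gave melting temperature and folding enthalpy. Four replicates were combined by inverse-variance weighting, and fitted temperatures were shifted up by 9.35 °C to match UV melts.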

The nature of data set [2]: melting temperature; fluorescence melt of hairpins on a sequencing array, two-state fit, raised by 9.35 °C to match UV melts. The following applies: sodium 0.088 M. An outline of the steps:
as §1

Regarding GTCCATCGAAAGATAGAC (((.(((....))).))), in data set [1], the folding enthalpy is -30.5 kcal/mol. Besides, in data set [2], the Tm worked out at 35.2 °C.

On to GTCCATCGAAAGATGAC (((.(((....)))))), for which the folding enthalpy in data set [1] was -16.9 kcal/mol. Further, the Tm in data set [2] turned out to be 42.5 °C.

Regarding GTCCATGGAAACACGGAC ((((.((....)).)))), in data set [1], the folding enthalpy was -25 kcal/mol. The Tm in data set [2] was determined as 42.1 °C.

As to GTCCATGGAAACATGGGC (.(((((....))))).), the folding enthalpy in data set [1] is -42.9 kcal/mol. For the same sequence, the Tm in data set [2] amounted to 54 °C.

Regarding GTCCCACCGAAAGGTGAC (((..(((....)))))), in data set [1], the folding enthalpy is -8.32 kcal/mol. The Tm in data set [2] was 27 °C.

GTCCCAGCGAAAGCTGAC (((..(((....)))))): the folding enthalpy in data set [1] was -8.81 kcal/mol. For the same sequence, in data set [2], the Tm amounted to 22.4 °C.

GTCCCAGGAAACTGGAAC ((.((((....)))).)): the folding enthalpy in data set [1] was -22 kcal/mol. Moreover, the Tm in data set [2] stood at 35.8 °C.

For GTCCCAGGAAACTGGGAC (((((((....))))))), the folding enthalpy in data set [1] is -35.7 kcal/mol. In addition, in data set [2], the Tm came out at 68.8 °C.

On to GTCCCCCCGAAAGGGGAC (((..(((....)))))), for which the folding enthalpy in data set [1] was -16.9 kcal/mol. Besides, the Tm in data set [2] came to 59.5 °C.

Take GTCCCCCGAAAGGGTGAC (((.(((....))).))): in data set [1], the folding enthalpy is -28.1 kcal/mol. Further, the Tm in data set [2] came out at 52.5 °C.

Turning to GTCCCCGAAAGGGACGAC ((((((....)))..))), the folding enthalpy in data set [1] is -18 kcal/mol. Besides, the Tm in data set [2] was 69.3 °C.

GTCCCCGAAAGGGGAGAC ((((((....)))..))): in data set [1], the folding enthalpy was -8.25 kcal/mol. Further, in data set [2], the Tm stood at 54.2 °C.

With GTCCCCGAAAGGGTGGAC ((((((....)))..))), the folding enthalpy in data set [1] was -14.8 kcal/mol. The Tm in data set [2] came out at 48.9 °C.

As for GTCCCCGAAAGGGTTGAC ((((((....)))..))), the folding enthalpy in data set [1] is -15.3 kcal/mol. For the same sequence, the Tm in data set [2] was found to be 33.7 °C.

For the sequence GTCCCGGGAAACCAGGAC ((((.((....)).)))), the folding enthalpy in data set [1] is -22.7 kcal/mol. Moreover, the Tm in data set [2] was determined as 46 °C.

GTCCGAGGAAACTCGGGC (.(((((....))))).): the folding enthalpy in data set [1] is -30.3 kcal/mol. The Tm in data set [2] came to 59.5 °C.

In the case of GTCCGATCGAAAGATGAC (((..(((....)))))), the folding enthalpy in data set [1] was -10.7 kcal/mol. For the same sequence, the Tm in data set [2] is 28.3 °C.

As for GTCCGCCGAAAGGCGAC (((.(((....)))))), the folding enthalpy in data set [1] is -9.54 kcal/mol. The Tm in data set [2] stood at 52.5 °C.

Regarding GTCCGCGAAAGCGAGAC ((((((....))).))), the folding enthalpy in data set [1] is -14.2 kcal/mol. The Tm in data set [2] turned out to be 59.2 °C.

In the case of GTCCGCGAAAGCGATGAC ((((((....)))..))), the folding enthalpy in data set [1] was -15.9 kcal/mol. The Tm in data set [2] turned out to be 38.3 °C.

Consider GTCCGCGAAAGCGCAGAC ((((((....)))..))), for which the folding enthalpy in data set [1] was -14.6 kcal/mol. In data set [2], the Tm came to 40.8 °C.

Take GTCCGCGAAAGCGGGGAC ((((((....)))..))): the folding enthalpy in data set [1] was -8.28 kcal/mol. The Tm in data set [2] stood at 47.3 °C.

GTCCGCGAAAGCGTCGAC ((((((....)))..))): the folding enthalpy in data set [1] was -13.3 kcal/mol. Also, in data set [2], the Tm amounted to 37.2 °C.

With GTCCGCGGAAACGCGAAC ((.((((....)))).)), the folding enthalpy in data set [1] is -16.5 kcal/mol. In addition, in data set [2], the Tm stood at 50.9 °C.

Regarding GTCCGCGGAAACGTGGGC (.((.((....)).)).), in data set [1], the folding enthalpy was -26.5 kcal/mol. Also, in data set [2], the Tm was 53 °C.

GTCCGGACGAAAGTCGAC (((..(((....)))))): the folding enthalpy in data set [1] is -14 kcal/mol. Besides, the Tm in data set [2] worked out at 35.5 °C.

Regarding GTCCGGGGAAACCCGGGC (.(((((....))))).), the folding enthalpy in data set [1] is -21.6 kcal/mol. Further, the Tm in data set [2] came to 65 °C.

With GTCCGTCGAAAGACAGAC (((.(((....))).))), in data set [1], the folding enthalpy is -22.3 kcal/mol. For the same sequence, in data set [2], the Tm was 47 °C.

GTCCTACGAAAGTAGAC (((.(((....)))))): the folding enthalpy in data set [1] was -18.1 kcal/mol. In addition, in data set [2], the Tm is 39.6 °C.

With GTCCTAGCGAAAGCTGAC (((..(((....)))))), the folding enthalpy in data set [1] is -12.7 kcal/mol. In addition, the Tm in data set [2] is 31.5 °C.

GTCCTCCGAAAGGATGAC (((.(((....))).))): the folding enthalpy in data set [1] was -30.7 kcal/mol. Besides, the Tm in data set [2] is 48.6 °C.

GTCCTCGAAAGAGAGGAC ((((((....)))..))): the folding enthalpy in data set [1] is -30.2 kcal/mol. For the same sequence, the Tm in data set [2] was 52.9 °C.

For the sequence GTCCTCGAAAGAGCGGAC ((((((....)))..))), the folding enthalpy in data set [1] was -22.1 kcal/mol. The Tm in data set [2] is 36.1 °C.

Take GTCCTCGAAAGAGGTGAC ((((((....)))..))): the folding enthalpy in data set [1] was -11.6 kcal/mol. Further, the Tm in data set [2] was found to be 35.5 °C.

As for GTCCTCGAAAGAGTGGAC ((((((....)))..))), in data set [1], the folding enthalpy is -23.6 kcal/mol. In addition, the Tm in data set [2] turned out to be 41.6 °C.

As for GTCCTCGGAAACGAGAAC ((.((((....)))).)), the folding enthalpy in data set [1] is -20.7 kcal/mol. Further, the Tm in data set [2] stood at 39.7 °C.
